Series [1] can be described thus: Chemical stability of the compound in borate buffered saline assessed as half life of cyclization at pH 6.2. It is filed as physicochemical. Put shortly:
(§1)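 Lactamization of the amino intermediate in borate-buffered saline, pH range 5–8, 37 °C, ionic strength 0.12 (figure legend gives I = 0.05). Parent loss and formation of parent drug and dihydroquinolone followed by HPLC, validated at 1.1–16.6 µM. Apparent first-order rate constants fitted by nonlinear regression, three determinations per pH; half-lives derived from these constants.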

Series [2] can be described thus: Chemical stability of the compound in borate buffered saline assessed as half life of cyclization at pH 5.52. It is filed as physicochemical. In outline: as §1
The nature of series [3]: Chemical stability of the compound in borate buffered saline assessed as half life of cyclization at pH 7. It counts as physicochemical. Put shortly: as §1
Series [4] is described as follows: Chemical stability of the compound in borate buffered saline assessed as half life of cyclization at pH 6.4. It counts as physicochemical. Put shortly: as §1
The nature of series [5]: Chemical stability of the compound in borate buffered saline assessed as half life of cyclization at pH 6.11. It is filed as physicochemical. In outline: as §1
Series [6] is described as follows: Chemical stability of the compound in borate buffered saline assessed as half life of cyclization at pH 7.4. It counts as physicochemical. Put shortly:
as §1

The nature of series [7]: Chemical stability of the compound in borate buffered saline assessed as half life of cyclization at pH 6.28. It is filed as physicochemical. Put shortly:
as §1

The nature of series [8]: Chemical stability of the compound in borate buffered saline assessed as half life of cyclization at pH 6. It is filed as physicochemical. In outline:
as §1

A short description of series [9]: Dissociation constant, pKa of the compound. It is filed as physicochemical.
Series [10] in a line: Secretory transport of the compound through transepithelial human Caco2 model. It counts as ADME, cell-based. Particulars: Caco-2. Background: Passage across Caco-2 layers is used to estimate intestinal permeability.

As for `Cc1ccc(-c2cc(C(F)(F)F)nn2-c2ccc(S(=O)(=O)NC(=O)CCc3ccccc3N)cc2)cc1`, the half-life (as a rule, how long it takes for the measured level to halve) in [1] was 29.5 min; in series [2], 10.2 min; in series [3], 130 min; in series [4], 60.3 min; in series [5], 15.2 min; in series [6], 632 min. In addition, the results for the half-life in series [7] and in series [8] were 41.2 min and 10.9 min, respectively.

Regarding `CCC(=O)NS(=O)(=O)c1ccc(-c2c(-c3ccccc3)noc2C)cc1` [PARECOXIB], the pKa (usually the negative logarithm of the acid dissociation constant) in [9] was 4.9.

For `Cc1ccc(-c2cc(C(F)(F)F)nn2-c2ccc(S(N)(=O)=O)cc2)cc1` [CELECOXIB], in series [10], the Papp B→A – broadly, the apparent permeability from the basolateral to the apical side of a cell layer – turned out to be 12.4 ×10⁻⁶ cm/s.

Source of the values: ChEMBL document CHEMBL1909513, “A double prodrug system for colon targeting of benzenesulfonamide COX-2 inhibitors” (Bioorg Med Chem Lett, 2011).
